Paper PMC6217710 (Pain Medicine: The Official Journal of the American Academy …, 2018)

Assays:
[1] = tested on: healthy male subjects; assay: Safety and tolerability; type: in vivo, human
[2] = tested on: healthy male subjects; assay: Postlaser pain visual analog scale; type: in vivo, human; conditions: all subjects
In short: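 Measured in the same capsaicin-pretreated back-skin sessions of the 4-period crossover (24 healthy males, double-blind, single doses, 6-day washout). Laser intensity was held at each subject's pain threshold, set on untreated skin during screening. After the laser stimuli, subjects rated pain on a 0–100 mm visual analog scale, expressed as %. Ratings were taken predose and hourly up to 8 h, compared against placebo.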

[3] = tested on: healthy male subjects; conditions: previous data in healthy subjects; cited from earlier work
[4] = tested on: healthy male subjects; assay: Laser-evoked potentials; type: in vivo, human
In short: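 Crossover in 24 healthy CYP2D6 extensive/intermediate-metabolizer males: 4 double-blind, double-dummy single-dose periods with 6-day washouts. Back skin got topical 1% alcoholic capsaicin under occlusion for 25 min, then two CO2-laser rekindling sessions. Each session used ≥13 80-msec laser stimuli at the fixed individual pain-threshold intensity. Vertex EEG (Cz vs right mastoid, artifacts rejected) recorded predose and hourly to 8 h. Value is the N2-P2 amplitude difference vs placebo.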

[5] = Plasma pharmacokinetics after single oral dose; type: in vivo; conditions: human, 150 mg

Structure (SMILES): CC(C)C[C@H](CN)CC(=O)O [Pregabalin, pregabalin]
- Subjects who reported TEAEs ([1]; during treatment with pregabalin 150 mg): 50%
- Any TEAE ([1]; pregabalin 150 mg (n = 24)): 12 (50) No. (%)
- Dizziness ([1]; pregabalin 150 mg (n = 24)): 6 (25) No. (%)
- Drug-related TEAE ([1]; pregabalin 150 mg (n = 24)): 12 (50) No. (%)
- Fatigue ([1]; pregabalin 150 mg (n = 24)): 4 (17) No. (%)
- Headache ([1]; pregabalin 150 mg (n = 24)): 0 No. (%)
- Nausea ([1]; pregabalin 150 mg (n = 24)): 1 (4) No. (%)
- Serious TEAE ([1]; pregabalin 150 mg (n = 24)): 0 No. (%)
- Somnolence ([1]; pregabalin 150 mg (n = 24)): 1 (4) No. (%)
- Vertigo ([1]; pregabalin 150 mg (n = 24)): 3 (13) No. (%)
- Difference in VAS pain ([2]; pregabalin 150 mg vs placebo): –9.90%
- VAS pain score ([2]; pregabalin 150 mg): 36.6%
- Reductions in PtP amplitudes of LEPs maintained postdose [3]: more than six hours
- Start of reductions in PtP amplitudes of LEPs [3]: one to two hours postadministration
- Difference in LEP N2-P2 PtP amplitudes ([4]; pregabalin 150 mg single dose vs placebo, all subjects (n = 24)): –3.30 μV
- LEP N2-P2 PtP amplitude value ([4]; pregabalin 150 mg, overall, all subjects): 26.7 μV
- Tmax [5]: 1.08 h
- Cmax ([5]; mean Cmax, pregabalin 150 mg single oral dose): 3480 ng/mL
